Several values for one entry are separate records, joined by “and”; a condition that tells them apart may be missing. Equal entries are not always repeated.

The target in series [1] is T1, human CYP24A1 (hCYP24A1) (Homo sapiens, UniProt Q07973).
T1 sequence (Q07973 36-514): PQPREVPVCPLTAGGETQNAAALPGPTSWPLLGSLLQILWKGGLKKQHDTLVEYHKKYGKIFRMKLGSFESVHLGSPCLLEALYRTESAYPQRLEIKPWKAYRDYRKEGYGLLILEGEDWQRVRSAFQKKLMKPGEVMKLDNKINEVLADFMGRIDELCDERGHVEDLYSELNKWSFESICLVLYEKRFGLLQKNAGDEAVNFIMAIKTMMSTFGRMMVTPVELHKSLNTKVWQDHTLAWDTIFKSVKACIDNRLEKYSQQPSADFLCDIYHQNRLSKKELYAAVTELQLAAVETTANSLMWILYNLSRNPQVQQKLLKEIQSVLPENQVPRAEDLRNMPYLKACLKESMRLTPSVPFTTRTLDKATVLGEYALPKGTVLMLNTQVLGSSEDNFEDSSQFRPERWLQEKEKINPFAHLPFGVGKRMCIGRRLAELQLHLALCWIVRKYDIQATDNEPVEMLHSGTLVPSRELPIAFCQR
The series can be described thus: Spectral ligand binding assay with hCYP24A1. The note with it: for spectral response on titration (type-I, high-spin transition): hCYP24A1 without hAdx.

Series [2] relates to rat CYP24A1. The note with it: cited from earlier work.
For series [3], the target named is T2, hCYP24A1 (Homo sapiens, UniProt Q07973).
T2 sequence (Q07973 36-514): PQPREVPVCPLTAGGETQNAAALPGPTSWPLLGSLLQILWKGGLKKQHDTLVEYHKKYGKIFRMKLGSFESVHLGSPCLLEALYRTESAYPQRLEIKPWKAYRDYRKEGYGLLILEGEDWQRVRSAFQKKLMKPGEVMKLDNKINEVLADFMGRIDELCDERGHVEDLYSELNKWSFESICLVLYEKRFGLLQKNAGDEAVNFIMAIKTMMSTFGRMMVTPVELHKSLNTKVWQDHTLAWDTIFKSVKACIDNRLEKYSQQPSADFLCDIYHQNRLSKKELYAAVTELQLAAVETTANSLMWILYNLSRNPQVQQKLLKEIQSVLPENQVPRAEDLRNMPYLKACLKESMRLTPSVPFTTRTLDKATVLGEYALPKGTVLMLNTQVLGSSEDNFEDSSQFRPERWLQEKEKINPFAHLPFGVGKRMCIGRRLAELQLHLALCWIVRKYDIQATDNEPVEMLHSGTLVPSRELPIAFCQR
T2 sequence (P10109 61-184 D132N/D136N partner): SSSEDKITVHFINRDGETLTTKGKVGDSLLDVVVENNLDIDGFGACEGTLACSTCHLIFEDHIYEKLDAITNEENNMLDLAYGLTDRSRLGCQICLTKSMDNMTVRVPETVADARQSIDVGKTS
The experiment in a line: Reconstituted hCYP24A1 functional assay. The note with it: D72N_D76N hAdx double mutant; substrate 5 μM. The class given is biochemical.

The target of series [4] is T3, rat CYP24A1 (rCYP24A1) (Rattus norvegicus, UniProt Q09128).
T3 sequence (Q09128 36-514): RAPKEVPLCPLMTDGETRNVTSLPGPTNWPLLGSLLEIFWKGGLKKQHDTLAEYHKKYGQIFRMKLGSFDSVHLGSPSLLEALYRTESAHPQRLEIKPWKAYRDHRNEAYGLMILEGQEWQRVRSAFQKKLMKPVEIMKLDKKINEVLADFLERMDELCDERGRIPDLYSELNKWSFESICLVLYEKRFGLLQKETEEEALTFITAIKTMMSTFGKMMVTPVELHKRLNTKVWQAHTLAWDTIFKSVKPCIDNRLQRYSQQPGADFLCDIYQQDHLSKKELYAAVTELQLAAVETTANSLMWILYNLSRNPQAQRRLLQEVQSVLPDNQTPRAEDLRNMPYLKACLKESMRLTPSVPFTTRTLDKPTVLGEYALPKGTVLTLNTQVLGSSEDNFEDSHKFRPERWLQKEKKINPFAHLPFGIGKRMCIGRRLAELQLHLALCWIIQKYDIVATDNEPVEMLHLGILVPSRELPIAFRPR
The series can be described thus: Spectral ligand binding assay with rCYP24A1. The note with it: rCYP24A1, no Adx. A digest of the protocol: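 UV-visible difference-spectra titration at ambient temperature with enzyme at 1 μM in 10 mM potassium phosphate. Ligand added from DMSO stock, solvent ≤2%, with 8 min incubation per point before each wavelength scan. Where Adx was present, 10 μM hAdx (WT or L80V) was baselined in the cuvette before enzyme and ligand.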

The target in series [5] is T4, human cytochrome P450 24A1 (hCYP24A1), cleaved and separated from the hAdx_hCYP24A1 fusion (human, UniProt Q07973 36-514).
T4 sequence (looked up): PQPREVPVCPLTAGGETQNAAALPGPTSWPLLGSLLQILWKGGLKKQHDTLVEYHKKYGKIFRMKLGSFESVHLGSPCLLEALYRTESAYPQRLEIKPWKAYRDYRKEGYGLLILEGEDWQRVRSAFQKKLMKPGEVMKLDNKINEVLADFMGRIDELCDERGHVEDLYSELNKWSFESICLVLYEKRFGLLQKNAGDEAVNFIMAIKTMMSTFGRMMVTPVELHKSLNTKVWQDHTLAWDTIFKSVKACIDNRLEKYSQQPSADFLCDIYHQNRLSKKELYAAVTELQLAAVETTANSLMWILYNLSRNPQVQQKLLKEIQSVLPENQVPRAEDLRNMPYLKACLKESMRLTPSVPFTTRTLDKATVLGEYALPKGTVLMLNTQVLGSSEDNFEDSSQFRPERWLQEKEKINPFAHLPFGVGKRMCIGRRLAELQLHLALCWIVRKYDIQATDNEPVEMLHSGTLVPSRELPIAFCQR
The series can be described thus: cross-linking.

Broadly, the Kd is the constant that tells how readily two partners part at equilibrium. Read a low Kd as higher affinity. Take `C=C1/C(=C\C=C2/CCC[C@]3(C)[C@@H]([C@H](C)CCCC(C)C)CC[C@@H]23)C[C@@H](O)C[C@@H]1O` [1α(OH)D]: in series [1] (+hAdx (WT, 10-fold, 10 μM)), the Kd worked out at 700 ± 50 nM and the ΔAmax was 0.055 ± 0.004 AU. Besides, in series [1] (hCYP24A1 1 μM, no hAdx), the Kd turned out to be 400 ± 100 nM and the ΔAmax was 0.04 ± 0.008 AU. Moreover, the “spectral response on titration (type-I, high-spin transition)” value (shortened to “spectral response on titration”) in series [1] is reported as “type-I response, albeit with a more noticeable increase in the high-spin transition”. Further, in series [2], the “substrate quality for rat CYP24A1” value is recorded as “poor substrate”.

In the case of `C=C1/C(=C/C=C2\CCC[C@@]3(C)C2CC[C@@H]3C(C)CCC(O)C(C)(C)O)C[C@@H](O)C[C@@H]1O` (stereo partly drawn) [1α,24,25(OH)3D], in series [1] (+hAdx (WT, 10-fold, 10 μM)), the Kd is 4000 ± 40 nM and the ΔAmax was 0.04 ± 0.003 AU. Besides, the “spectral response on titration” value in series [1] is “only a minimal type-I response”.

On to `C=C1/C(=C\C=C2/CCC[C@]3(C)[C@@H]([C@H](C)CCCC(C)(C)O)CC[C@@H]23)C[C@@H](O)C[C@@H]1O` [1α,25(OH)2D], for which the ΔAmax in series [1] (10-fold excess of D72N_D76N hAdx) was 0.02 ± 0.002 AU; in series [1] (10-fold excess of L80I hAdx), 0.04 ± 0.003 AU; in series [1] (10-fold excess of L80Q hAdx), 0.02 ± 0.001 AU; in series [1] (10-fold excess of L80V hAdx) it was 0.04 ± 0.003 AU; in series [1] (+hAdx (WT, 10-fold, 10 μM)), 0.03 ± 0.004 AU; in series [1] (hCYP24A1 1 μM, no hAdx), 0.03 ± 0.004 AU and 0.03 ± 0.005 AU. In series [4], this molecule returned a ΔAmax of 0.05 ± 0.004 AU. Also, the “spectral response on titration” value in series [1] was “type-I transition of the Soret band”. Further, in series [3], the substrate remaining entry was “approximately 60%”.

`C=C1CC[C@H](O)C/C1=C/C=C1\CCC[C@]2(C)[C@@H]([C@H](C)CCCC(C)(C)O)CC[C@@H]12` [25(OH)D]: the “spectral response on titration” value in series [1] is listed as “no measureable high-spin form is detected”. Also, the “binding affinity relative to other substrates” value in series [1] (interaction could not be saturated) is recorded as “likely binds with a weaker affinity than the other substrates tested”.

B1: human adrenodoxin (hAdx), unfused, wild type (natural protein)
chain: SSSEDKITVHFINRDGETLTTKGKVGDSLLDVVVENNLDIDGFGACEGTLACSTCHLIFEDHIYEKLDAITDEENDMLDLAYGLTDRSRLGCQICLTKSMDNMTVRVPETVADARQSIDVGKTS
In the case of B1, the binding result in series [5] is “binds”.

B2: human adrenodoxin mutant L80V (natural protein)
chain: SSSEDKITVHFINRDGETLTTKGKVGDSLLDVVVENNLDIDGFGACEGTLACSTCHLIFEDHIYEKLDAITDEENDMLDVAYGLTDRSRLGCQICLTKSMDNMTVRVPETVADARQSIDVGKTS
For B2, the binding result in series [5] is “binds”.

B3: human adrenodoxin mutant L80I (natural protein)
chain: SSSEDKITVHFINRDGETLTTKGKVGDSLLDVVVENNLDIDGFGACEGTLACSTCHLIFEDHIYEKLDAITDEENDMLDIAYGLTDRSRLGCQICLTKSMDNMTVRVPETVADARQSIDVGKTS
Take B3: the binding result in series [5] was “binds”.

B4: human adrenodoxin mutant L80Q (natural protein)
chain: SSSEDKITVHFINRDGETLTTKGKVGDSLLDVVVENNLDIDGFGACEGTLACSTCHLIFEDHIYEKLDAITDEENDMLDQAYGLTDRSRLGCQICLTKSMDNMTVRVPETVADARQSIDVGKTS
Take B4: in series [5], the binding result is “binds”.

Source of the values: PMC8970626 (Biochemistry, 2022).
